{
  "source": "ChEMBL document CHEMBL1153805",
  "about": "“Phenylethanoid glycosides from Lantana fucata with in vitro anti-inflammatory activity” (J Nat Prod, 2009)",
  "key": {"[1]": {"experiment": "Antiproliferative activity against mouse J774A1 cells assessed as cell viability at 10 ug/ml after 72 hrs by MTT assay relative to LPS", "format": "cell-based, J774.A1", "in_short": "(§1)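 J774A.1 cells (3.5 × 10⁴/well) adhered 2 h at 37 °C, 5% CO₂. Medium was renewed, then serial dilutions of compound were added for 72 h. MTT was added for a further 3 h, formazan was dissolved in 50% DMF/20% SDS (pH 4.5), and OD was read at 620 nm. % dead cells = 100 − (OD treated/OD control) × 100. A cell-free control tested for MTT interference.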"}, "[2]": {"experiment": "Antiproliferative activity against mouse J774A1 cells assessed as cell viability at 1 ug/ml after 72 hrs by MTT assay relative to LPS", "format": "cell-based, J774.A1", "in_short": "as §1"}, "[3]": {"experiment": "Antiproliferative activity against mouse J774A1 cells assessed as cell viability at 100 ug/ml after 72 hrs by MTT assay relative to LPS", "format": "cell-based, J774.A1", "in_short": "as §1"}, "[4]": {"tested_on": "J774.A1", "experiment": "Antiinflammatory activity in mouse J774A1 cells assessed as inhibition of LPS-induced NO release at 100 ug/ml after 24 hrs treated 1 hr before LPS challenge relative to LPS", "format": "functional", "in_short": "(§2)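 J774A.1 cells (5.0 × 10⁴/well) adhered 2 h at 37 °C, 5% CO₂. Compounds added 1 h before and simultaneously with E. coli LPS (6 × 10³ U/mL) to induce iNOS. Nitrite accumulated in medium was measured 24 h after LPS with Griess reagent against a sodium nitrite standard curve made in culture medium. Expressed as % inhibition versus LPS-only cells. L-NAME (1 µM) was the reference.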"}, "[5]": {"tested_on": "J774.A1", "experiment": "Antiinflammatory activity in mouse J774A1 cells assessed as inhibition of LPS-induced NO release at 1 ug/ml after 24 hrs treated 1 hr before LPS challenge relative to LPS", "format": "functional", "in_short": "as §2"}, "[6]": {"tested_on": "J774.A1", "experiment": "Antiinflammatory activity in mouse J774A1 cells assessed as inhibition of LPS-induced NO release at 10 ug/ml after 24 hrs treated 1 hr before LPS challenge relative to LPS", "format": "functional", "in_short": "as §2"}, "[7]": {"tested_on": "J774.A1", "experiment": "Antiinflammatory activity in mouse J774A1 cells assessed as inhibition of LPS-induced NO release at 1 uM after 24 hrs treated 1 hr before LPS challenge relative to LPS", "format": "functional", "in_short": "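J774A.1 murine macrophages plated at 5.0 × 10⁴ cells/well, adhered 2 h at 37 °C in 5% CO₂. Compounds (1-100 µg/mL) added 1 h before and simultaneously with E. coli LPS (6 × 10³ U/mL) to induce iNOS. After 24 h, nitrite in medium measured by Griess reagent against a sodium nitrite standard curve made in culture medium. Expressed as % inhibition versus LPS alone.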"}},
  "data": [
    {"smiles": "O=C(/C=C/c1ccc(O)c(O)c1)O[C@H]1[C@H](O)[C@@H](O[C@@H]2OC[C@](O)(CO)[C@H]2O)[C@H](OCCc2ccc(O)c(O)c2)O[C@@H]1CO", "note": "[FUCATOSIDE A]", "values": [
      {"measurement": "viability at 72 h, 10 ug/ml", "setting": "[1]", "result": 95.9, "unit": "%"},
      {"measurement": "viability at 72 h, 1 ug/ml", "setting": "[2]", "result": 97.3, "unit": "%"},
      {"measurement": "viability at 72 h, 100 ug/ml", "setting": "[3]", "result": 95, "unit": "%"},
      {"measurement": "inhibition at 100 µg/mL", "setting": "[4]", "result": 52.5, "unit": "%"},
      {"measurement": "inhibition at 1 µg/mL", "setting": "[5]", "result": 13.3, "unit": "%"},
      {"measurement": "inhibition at 10 µg/mL", "setting": "[6]", "result": 11.2, "unit": "%"}
    ]},
    {"smiles": "COC(=O)[C@@H](N)CCCNC(=N)N[N+](=O)[O-]", "note": "[L-NAME]", "values": [
      {"measurement": "inhibition at 1 µM", "setting": "[7]", "result": 46.6, "unit": "%"}
    ]},
    {"smiles": "Sc1ncnc2nc[nH]c12", "note": "[MERCAPTOPURINE ANHYDROUS]", "values": [
      {"measurement": "viability at 72 h, 10 ug/ml", "setting": "[1]", "result": 38, "unit": "%"},
      {"measurement": "viability at 72 h, 1 ug/ml", "setting": "[2]", "result": 44.1, "unit": "%"},
      {"measurement": "viability at 72 h, 100 ug/ml", "setting": "[3]", "result": 31.8, "unit": "%"}
    ]},
    {"smiles": "C[C@@H]1O[C@@H](O[C@H]2[C@H](OCCc3ccc(O)c(O)c3)O[C@H](CO)[C@@H](OC(=O)/C=C/c3ccc(O)c(O)c3)[C@@H]2O)[C@H](O)[C@H](O)[C@H]1O", "note": "[PARVIFLOROSIDE A]", "values": [
      {"measurement": "viability at 72 h, 10 ug/ml", "setting": "[1]", "result": 95.9, "unit": "%"},
      {"measurement": "viability at 72 h, 1 ug/ml", "setting": "[2]", "result": 96.7, "unit": "%"},
      {"measurement": "viability at 72 h, 100 ug/ml", "setting": "[3]", "result": 96.9, "unit": "%"},
      {"measurement": "inhibition at 100 µg/mL", "setting": "[4]", "result": 88.5, "unit": "%"},
      {"measurement": "inhibition at 1 µg/mL", "setting": "[5]", "result": 3.8, "unit": "%"},
      {"measurement": "inhibition at 10 µg/mL", "setting": "[6]", "result": 9, "unit": "%"}
    ]},
    {"smiles": "O=C(/C=C/c1ccc(O)c(O)c1)O[C@H]1[C@H](O[C@@H]2OC[C@](O)(CO)[C@H]2O)[C@@H](O[C@@H]2OC[C@@H](O)[C@H](O)[C@H]2O)[C@H](OCCc2ccc(O)c(O)c2)O[C@@H]1CO", "note": "[FUCATOSIDE B]", "values": [
      {"measurement": "viability at 72 h, 10 ug/ml", "setting": "[1]", "result": 96.1, "unit": "%"},
      {"measurement": "viability at 72 h, 1 ug/ml", "setting": "[2]", "result": 97.5, "unit": "%"},
      {"measurement": "viability at 72 h, 100 ug/ml", "setting": "[3]", "result": 94.4, "unit": "%"},
      {"measurement": "inhibition at 100 µg/mL", "setting": "[4]", "result": 81.4, "unit": "%"},
      {"measurement": "inhibition at 1 µg/mL", "setting": "[5]", "result": 13.7, "unit": "%"},
      {"measurement": "inhibition at 10 µg/mL", "setting": "[6]", "result": 16.4, "unit": "%"}
    ]},
    {"smiles": "O=C(/C=C/c1ccc(O)c(O)c1)O[C@H]1[C@H](O[C@@H]2OC[C@@](O)(CO)[C@H]2O)[C@@H](O[C@@H]2OC[C@@](O)(CO)[C@H]2O)[C@H](OCCc2ccc(O)c(O)c2)O[C@@H]1CO", "note": "[FUCATOSIDE C]", "values": [
      {"measurement": "viability at 72 h, 10 ug/ml", "setting": "[1]", "result": 96.8, "unit": "%"},
      {"measurement": "viability at 72 h, 1 ug/ml", "setting": "[2]", "result": 96.4, "unit": "%"},
      {"measurement": "viability at 72 h, 100 ug/ml", "setting": "[3]", "result": 94.3, "unit": "%"},
      {"measurement": "inhibition at 100 µg/mL", "setting": "[4]", "result": 93.7, "unit": "%"},
      {"measurement": "inhibition at 1 µg/mL", "setting": "[5]", "result": 4.4, "unit": "%"},
      {"measurement": "inhibition at 10 µg/mL", "setting": "[6]", "result": 31.8, "unit": "%"}
    ]}
  ]
}
